Reference: ChEMBL document CHEMBL4014329, “Selective Inhibition of Escherichia coli RNA and DNA Topoisomerase I by Hoechst 33258 Derived Mono- and Bisbenzimidazoles” (J Med Chem, 2017)
≈ marks a conversion by molar mass, not a printed value. Calls of active or inactive are those of the source. The rule behind the calls is not given here.

Key:
Escherichia coli [1] = experiment: Antibacterial activity against Escherichia coli ATCC 25922 after 24 hrs by microbroth dilution method; type: functional; conditions: ATCC 25922, 24 h
Procedure, shortened: (§1)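 Microbroth dilution per CLSI guidelines. Organisms grown in Mueller−Hinton broth at 37 °C with shaking to log phase, pelleted, resuspended in 0.85% saline to OD625 0.1. Final inoculum 5 × 10^5 CFU/mL; triplicate; 24 h at 37 °C. OD625 read; MIC = lowest concentration completely inhibiting growth versus untreated controls.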

Enterococcus faecium = experiment: Antibacterial activity against Enterococcus faecium BM4105RF after 24 hrs by microbroth dilution method; type: functional
Procedure, shortened: (§2)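 Mueller-Hinton broth cultures grown at 37 °C with shaking to log phase, pelleted, resuspended in 0.85% saline to OD625 0.1. Broth microdilution per CLSI guidelines, final inoculum 5 × 10^5 CFU/mL, in triplicate, 24 h at 37 °C. Growth read as OD625. MIC is the lowest concentration giving complete growth inhibition versus untreated controls.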

Citrobacter freundii = experiment: Antibacterial activity against Citrobacter freundii 4747CFAA after 24 hrs by microbroth dilution method; type: functional; procedure, shortened: as §1
Enterobacter cloacae = experiment: Antibacterial activity against Enterobacter cloacae ATCC 13047 after 24 hrs by microbroth dilution method; type: functional; conditions: ATCC 13047, 24 h; procedure, shortened: as §1
Staphylococcus aureus [2] = experiment: Antibacterial activity against Staphylococcus aureus ATCC 29213 after 24 hrs by microbroth dilution method; type: functional; conditions: ATCC 29213, 24 h; procedure, shortened: as §1
Staphylococcus aureus [3] = experiment: Antibacterial activity against methicillin-resistant Staphylococcus aureus 33591 after 24 hrs by microbroth dilution method; type: functional; conditions: Staphylococcus aureus, 33591, 24 h; procedure, shortened: as §2
Staphylococcus aureus [4] = experiment: Antibacterial activity against Staphylococcus aureus ATCC 33591 after 24 hrs by microbroth dilution method; type: functional; conditions: ATCC 33591, 24 h; procedure, shortened: as §1
[5] = test system: Staphylococcus epidermidis; experiment: Antibacterial activity against Staphylococcus epidermidis ATCC 12384 after 24 hrs by microbroth dilution method; type: functional; conditions: ATCC 12384, 24 h; procedure, shortened: as §1
Pseudomonas aeruginosa = experiment: Antibacterial activity against Pseudomonas aeruginosa ATCC 27853 after 24 hrs by microbroth dilution method; type: functional; conditions: ATCC 27853, 24 h; procedure, shortened: as §1
Acinetobacter baumannii = experiment: Antibacterial activity against Acinetobacter baumannii ATCC 19606 after 24 hrs by microbroth dilution method; type: functional; conditions: ATCC 19606 = CIP 70.34 = JCM 6841, 24 h; procedure, shortened: as §1
Shigella flexneri = experiment: Antibacterial activity against Shigella flexneri 2457NR517 after 24 hrs by microbroth dilution method; type: functional; conditions: 2457NR517, 24 h; procedure, shortened: as §2
[6] = Binding affinity to dA60.dT60 B-DNA duplex (unknown origin) assessed as induction of biphasic transition at <5 uM by UV-vis spectrophotometric analysis
Enterococcus faecalis = experiment: Antibacterial activity against Enterococcus faecalis ATCC 29212 after 24 hrs by microbroth dilution method; type: functional; conditions: ATCC 29212, 24 h; procedure, shortened: as §1
Klebsiella pneumoniae = experiment: Antibacterial activity against Klebsiella pneumoniae NR15410 after 24 hrs by microbroth dilution method; type: functional; conditions: NR15410, 24 h; procedure, shortened: as §1
Staphylococcus aureus [7] = experiment: Antibacterial activity against methicillin-resistant Staphylococcus aureus A960649 after 24 hrs by microbroth dilution method; type: functional; conditions: A960649, 24 h; procedure, shortened: as §2
Escherichia coli [8] = experiment: Antibacterial activity against Escherichia coli K-12 after 24 hrs by microbroth dilution method; type: functional; conditions: K-12, 24 h; procedure, shortened: as §1
[9] = Binding affinity to dA60.dT60 B-DNA duplex (unknown origin) assessed as change in melting temperature at 10 uM by UV-vis spectrophotometric analysis
Procedure, shortened: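 UV melting of dA60·dT60 at 1 μM/duplex with compound at 10 μM. Buffer 10 mM sodium cacodylate, 0.1 mM EDTA, 100 mM NaCl, pH 7.0; duplex pre-annealed from 95 °C. Compound stocks in DMSO diluted into buffer. Heating at 0.2 °C/min, monitored at 260 nm, points every 1.0 °C; Tm taken from derivatives.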

DU-145 = experiment: Cytotoxicity against human DU145 cells after 48 hrs by SRB assay; type: cell-based
Procedure, shortened: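 Cells cultured per ATCC protocols, seeded and grown 24 h (37 °C, 5% CO2), then treated in triplicate at final 20, 10, 5, 2.5, 1.25, 0.625 and 0.0625 μM for 48 h. Fixed with cold TCA (16% final, 4 °C, 1 h), stained with SRB in 1% acetic acid, dye solubilized in 10 mM Tris base, A560 read. IC50 derived; study in duplicate.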

Escherichia coli [10] = experiment: Inhibition of Escherichia coli DNA gyrase using relaxed plasmid pBAD-GFPuv as substrate after 30 mins by agarose gel electrophoresis
Escherichia coli [11] = experiment: Inhibition of Escherichia coli RNA topoisomerase 1 using circular RNA as substrate up to 50 uM after 1.5 hrs by SDS-PAGE analysis
Procedure, shortened: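 10 nM E. coli topoisomerase I premixed with reaction buffer and inhibitor diluted in DMSO, then circular RNA substrate added; 1.5 h incubation. Stopped with proteinase K/SDS/EDTA buffer. Trefoil RNA knot product separated from circular substrate on 15% TBE−urea gels and detected by phosphorimaging. DMSO-only control included.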

[12] = Inhibition of Escherichia coli DNA topoisomerase 1 using plasmid pBAD-GFPuv as substrate after 15 mins by agarose gel electrophoresis
Procedure, shortened: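 E. coli topoisomerase I at 6 nM relaxing 150 ng supercoiled pBAD-GFPuv. 15 min at 37 °C, phenol-stopped, 1% agarose gel, ethidium stain. IC50 is the concentration leaving 50% DNA supercoiled; three independent determinations.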

| SMILES | MIC (Escherichia coli [1]) [µg/mL] | MIC (Enterococcus faecium) [µg/mL] | MIC (Citrobacter freundii) [µg/mL] | MIC (Enterobacter cloacae) [µg/mL] | MIC (Staphylococcus aureus [2]) [µg/mL] | MIC (Staphylococcus aureus [3]) [µg/mL] | MIC (Staphylococcus aureus [4]) [µg/mL] | MIC [5] [µg/mL] | MIC (Pseudomonas aeruginosa) [µg/mL] | MIC (Acinetobacter baumannii) [µg/mL] | MIC (Shigella flexneri) [µg/mL] | Activity [6] | MIC (Enterococcus faecalis) [µg/mL] | MIC (Klebsiella pneumoniae) [µg/mL] | MIC (Staphylococcus aureus [7]) [µg/mL] | MIC (Escherichia coli [8]) [µg/mL] | ΔTm [9] [°C] | other results |
| --- | --- | --- | --- | --- | --- | --- | --- | --- | --- | --- | --- | --- | --- | --- | --- | --- | --- | --- |
| COC(=O)c1cc(N2CCN(C)CC2)cc2[nH]c(-c3ccc(O)cc3)nc12 | 16 (≈ 43.7 µM) | > 32 | > 32 | > 32 | 16 to 32 (≈ 43.7 to 87.3 µM) | > 32 | 16 to 32 (≈ 43.7 to 87.3 µM) | > 32 | 16 (≈ 43.7 µM) | > 32 | > 32 | Active | 16 to 32 (≈ 43.7 to 87.3 µM) | > 32 | > 32 | 16 (≈ 43.7 µM) | 0 |  |
| C#CCOCCCCOc1ccc(-c2nc3ccc(-c4nc5ccc(N6CCN(C)CC6)cc5[nH]4)cc3[nH]2)cc1 | 8 to 16 (≈ 15 to 29.9 µM) | 1 to 2 (≈ 1.87 to 3.74 µM) |  | > 32 |  | 1 (≈ 1.87 µM) |  | 4 (≈ 7.48 µM) | 16 (≈ 29.9 µM) | 8 (≈ 15 µM) | 4 (≈ 7.48 µM) |  |  | > 32 | 1 to 2 (≈ 1.87 to 3.74 µM) |  |  | Activity (DU-145; human, du-145, 48 h): Toxic; inhibition (Escherichia coli [10]): inactive; inhibition (Escherichia coli [11]): inactive |
| C#CCCCCCCc1cn(CCOc2ccc(-c3nc4ccc(N5CCN(C)CC5)cc4[nH]3)cc2)nn1 | 16 (≈ 31.3 µM) | > 32 | > 32 | > 32 | 16 to 32 (≈ 31.3 to 62.5 µM) |  | 16 to 32 (≈ 31.3 to 62.5 µM) | > 32 | 16 (≈ 31.3 µM) | > 32 | > 32 | Active | 16 to 32 (≈ 31.3 to 62.5 µM) | > 32 |  | 16 (≈ 31.3 µM) | 0.5 |  |
| CN1CCN(c2cc(C(=O)O)c3nc(-c4ccc(O)cc4)[nH]c3c2)CC1 | > 32 |  |  |  | > 32 |  | > 32 |  | > 32 |  |  | Active | > 32 |  |  | > 32 | 0 |  |
| C#CCOCCOCCOCCOCCOCCOCCOc1ccc(-c2nc3ccc(-c4nc5ccc(N6CCN(C)CC6)cc5[nH]4)cc3[nH]2)cc1 | 16 to 32 (≈ 22 to 44 µM) | ≥ 32 | > 32 | > 32 | 16 to 32 (≈ 22 to 44 µM) | > 32 | 16 to 32 (≈ 22 to 44 µM) | 16 to 32 (≈ 22 to 44 µM) | 16 to 32 (≈ 22 to 44 µM) | > 32 | ≥ 32 | Active | 16 to 32 (≈ 22 to 44 µM) | > 32 | > 32 | 2 to 4 (≈ 2.75 to 5.5 µM) | 13.1 | IC50 (DU-145; Homo sapiens, DU-145, 48 h): > 10 µM; IC50 [12]: > 50 µM; inhibition (Escherichia coli [11]): inactive |
| CN1CCN(c2ccc3nc(-c4ccc(OCc5cn(CCN=[N+]=[N-])nn5)cc4)[nH]c3c2)CC1 | 16 (≈ 34.9 µM) | > 32 | > 32 | > 32 | 16 to 32 (≈ 34.9 to 69.8 µM) | > 32 | 16 to 32 (≈ 34.9 to 69.8 µM) | > 32 | 16 (≈ 34.9 µM) | > 32 | > 32 | Active | 16 to 32 (≈ 34.9 to 69.8 µM) | > 32 | > 32 | 16 (≈ 34.9 µM) | 1.2 |  |
| C#CCOCCCCCCOc1ccc(-c2nc3ccc(N4CCN(C)CC4)cc3[nH]2)cc1 | 16 (≈ 35.8 µM) | > 32 | > 32 | > 32 | 16 to 32 (≈ 35.8 to 71.7 µM) | > 32 | 16 to 32 (≈ 35.8 to 71.7 µM) | > 32 | 16 (≈ 35.8 µM) | > 32 | > 32 | Active | 16 to 32 (≈ 35.8 to 71.7 µM) | > 32 | > 32 | 16 (≈ 35.8 µM) | 1.4 |  |
